Measured values taken from paper PMC3957490 (Neuron, 2014).

Experiments:
Format in all cases: cell-based
[1] = molecular target: 2BAC1/2BAC2 (tagged GluN1/GluN2B with GluN2A CTD) (Rattus norvegicus, UniProt P35439+Q00960); assay: whole-cell patch clamp, HEK293 cells; conditions: agonist; […] glutamate, […] glycine
[2] = molecular target: T1, 2AC1/2AC2 (tagged GluN1/GluN2A) (Rattus norvegicus, UniProt P35439+Q00959); assay: whole-cell patch clamp, HEK293 cells; conditions: agonist; […] glutamate, […] glycine
T1 sequence (Q00959 23-1464, other chains not shown): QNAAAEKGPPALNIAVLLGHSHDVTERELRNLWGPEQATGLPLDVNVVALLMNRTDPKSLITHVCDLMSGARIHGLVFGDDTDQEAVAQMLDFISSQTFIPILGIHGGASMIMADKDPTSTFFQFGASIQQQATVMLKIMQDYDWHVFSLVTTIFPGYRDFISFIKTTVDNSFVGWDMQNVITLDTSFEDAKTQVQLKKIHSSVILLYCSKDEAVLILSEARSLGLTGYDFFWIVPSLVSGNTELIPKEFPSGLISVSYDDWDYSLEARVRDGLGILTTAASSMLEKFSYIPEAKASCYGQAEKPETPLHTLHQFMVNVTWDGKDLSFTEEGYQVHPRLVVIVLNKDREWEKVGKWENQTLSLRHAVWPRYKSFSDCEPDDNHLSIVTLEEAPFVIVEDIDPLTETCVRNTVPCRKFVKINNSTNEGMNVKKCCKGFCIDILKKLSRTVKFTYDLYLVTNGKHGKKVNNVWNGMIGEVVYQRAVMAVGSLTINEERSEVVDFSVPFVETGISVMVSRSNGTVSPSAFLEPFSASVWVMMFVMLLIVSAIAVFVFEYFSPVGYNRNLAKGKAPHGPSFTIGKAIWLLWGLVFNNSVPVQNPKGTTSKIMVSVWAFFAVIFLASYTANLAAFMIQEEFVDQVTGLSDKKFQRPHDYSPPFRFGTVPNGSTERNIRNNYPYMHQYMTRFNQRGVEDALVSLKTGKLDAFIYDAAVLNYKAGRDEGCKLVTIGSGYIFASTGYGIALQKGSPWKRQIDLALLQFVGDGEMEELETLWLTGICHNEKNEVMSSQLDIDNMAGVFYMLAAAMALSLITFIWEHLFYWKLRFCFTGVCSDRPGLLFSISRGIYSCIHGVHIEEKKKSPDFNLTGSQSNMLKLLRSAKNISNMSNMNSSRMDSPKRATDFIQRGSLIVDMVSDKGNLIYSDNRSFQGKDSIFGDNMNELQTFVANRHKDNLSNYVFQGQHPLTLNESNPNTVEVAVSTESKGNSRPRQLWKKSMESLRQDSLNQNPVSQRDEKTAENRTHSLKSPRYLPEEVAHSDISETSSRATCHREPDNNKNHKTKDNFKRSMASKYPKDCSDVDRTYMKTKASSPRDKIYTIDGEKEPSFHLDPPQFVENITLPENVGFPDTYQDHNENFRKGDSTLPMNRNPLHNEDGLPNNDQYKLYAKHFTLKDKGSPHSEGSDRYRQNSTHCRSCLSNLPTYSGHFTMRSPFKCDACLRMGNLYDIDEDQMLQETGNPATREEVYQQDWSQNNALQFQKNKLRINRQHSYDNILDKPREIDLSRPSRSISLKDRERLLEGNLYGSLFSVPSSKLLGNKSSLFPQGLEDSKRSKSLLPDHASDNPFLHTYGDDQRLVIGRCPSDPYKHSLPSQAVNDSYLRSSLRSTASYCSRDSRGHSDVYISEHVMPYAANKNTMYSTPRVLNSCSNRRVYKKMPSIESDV

[3] = molecular target: wt 2B/2B (wild type GluN1/GluN2B) (Rattus norvegicus, UniProt P35439+Q00960); assay: whole-cell patch clamp, HEK293 cells; conditions: agonist; […] glutamate, […] glycine
[4] = molecular target: T2, 2AC1/2BAC2 (GluN1/GluN2A/GluN2B triheteromer) (Rattus norvegicus, UniProt P35439+Q00959+Q00960); assay: whole-cell patch clamp, HEK293 cells; conditions: agonist; […] glutamate, […] glycine
T2 sequence (Q00959 23-1464, other chains not shown): as above

[5] = molecular target: T3, wt 2A/2A (wild type GluN1/GluN2A) (Rattus norvegicus, UniProt P35439+Q00959); assay: whole-cell patch clamp, HEK293 cells; conditions: agonist; […] glutamate, […] glycine
T3 sequence (Q00959 23-1464, other chains not shown): as above

[6] = molecular target: T1, 2AC1/2AC2 (tagged GluN1/GluN2A); assay: two-electrode voltage clamp, Xenopus oocytes
In short: (§1)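 Oocytes injected with about 10 ng total cRNA of rat GluN1-1a plus wild-type or C1/C2-tagged GluN2 (tagged at 1:6:6); two-electrode voltage clamp. GluN2A-selective antagonists: 100 μM glutamate + 3 μM glycine. Divalent metal inhibitor: 50 μM glutamate + 50 μM glycine, −20 mV, kept below 300 nM, pH 7.3 (also 7.8, 6.8). GluN2B-selective antagonists: 100 μM glutamate + 50 μM glycine, −40 mV. IC50 from fitted concentration-response data, mean ± SEM over N oocytes.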

[7] = molecular target: T3, wt 2A/2A (wild type GluN1/GluN2A); assay: two-electrode voltage clamp, Xenopus oocytes
In short: as §1

[8] = molecular target: T2, 2AC1/2BAC2 (GluN1/GluN2A/GluN2B triheteromer); assay: two-electrode voltage clamp, Xenopus oocytes

| Brief glutamate activation (5 ms) / τweighted [1] [ms] | Brief glutamate activation (5 ms) / τweighted [2] [ms] | Brief glutamate activation (5 ms) / τweighted [3] [ms] | Brief glutamate activation (5 ms) / τweighted [4] [ms] | Brief glutamate activation (5 ms) / τweighted [5] [ms] | IC50 [6] [nM] | IC50 [7] [nM] | IC50 [8] [nM] | SMILES |
| --- | --- | --- | --- | --- | --- | --- | --- | --- |
| 274 ± 24 | 33 ± 2 | 314 ± 13 | 57 ± 4 | 32 ± 1 |  |  |  | N[C@@H](CCC(=O)O)C(=O)O [glutamate] |
|  |  |  |  |  | 360 ± 20 | 370 ± 30 | 1350 ± 130 | O=C(NNC(=O)c1ccc(CNS(=O)(=O)c2ccc(F)c(Cl)c2)cc1)c1ccccc1 [TCN-201] |
